Measurements reported in ChEMBL document CHEMBL3232958, “Antiproliferative and uncoupling effects of delocalized, lipophilic, cationic gallic acid derivatives on cancer cell lines. Validation in vivo in singenic mice” (J Med Chem, 2014).
pIC50: −log10 of the molar value. Activity calls are given as the source filed them. The calls are words filed in the database; no cut-off is given here.

Key:
TA3/Ha [1] = assay: Induction of apoptosis in mouse TA3/Ha cells assessed as caspase 3 activation at 0.5 uM after 24 hrs by Western blot analysis; assay type: functional, cell-based
Method in brief: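 Caspase 3 measured by Western blot. RIPA lysates, 50 μg protein run on 12% SDS–PAGE. Anti-caspase 3 (1:1000) and tubulin loading control (1:10000) overnight at 4 °C; HRP secondary for 2 h. ECL detection and densitometry.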

CCRF-CEM = assay: Cytotoxicity against human CCRF-CEM cells after 48 hrs by neutral red assay; assay type: functional, cell-based
Method in brief: (§1)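 Neutral red uptake after 48 h exposure at 37 °C, 5% CO2. Seeding: 1 × 10^5 cells/mL for TA3, TA3-MTX-R and CCRF-CEM; 4 × 10^4 cells/mL for MM3MG. Dye at 100 μg/mL for 2 h, then ethanol/acetic acid extraction and absorbance at 540 nm. IC50 from variable-slope sigmoidal dose–response fit; at least three independent experiments in triplicate, mean ± SEM.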

TA3/Ha (Mus musculus) [2] = assay: Induction of mitochondrial swelling in mouse TA3/Ha cell mitochondria at 0.15 mM by UV/vis spectrophotometer analysis in presence of cyclosporine-A
TA3/Ha [3] = assay: Decrease of mitochondrial transmembrane potential in mouse TA3/Ha cell mitochondria at 0.5 uM after 5 mins by JC-1 staining; assay type: functional
[4] = Uncoupling respiration effect in mouse TA3-MTX-R cells after 2 mins by polarographic analysis in presence of atractyloside; assay type: functional
Method in brief: (§2)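 Polarographic respiration of digitonin-permeabilized cells (0.013 μg/mg protein; 2.5 mg protein/mL) in PBS pH 7.4 with 10 mM succinate and 1 μg/mL oligomycin. Cations added in 3 μL DMSO. Atractyloside 5 nmol/mg protein was added before succinate. FCCP added at the end: 0.15 μM for TA3, 0.25 μM for TA3-MTX-R. Slope and K0.5 taken from log–log linear regression; at least three experiments.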

TA3/Ha [5] = assay: Induction of apoptosis in mouse TA3/Ha cells assessed as early stage apoptotic cells at 0.5 uM after 24 to 48 hrs using annexin V/propidium iodide staining by flow cytometry; assay type: functional, cell-based
Method in brief: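 Annexin V-FITC/PI flow cytometry on 1 × 10^5 cells/mL treated for 24 and 48 h at 37 °C, 5% CO2. 5 min staining at room temperature; 5000 events recorded. Early apoptosis scored as annexin V+/PI−. Staurosporine 10 μM as positive control; at least three experiments, ANOVA with Bonferroni test.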

[6] = Uncoupling respiration effect in mouse TA3-MTX-R cells after 2 mins by polarographic analysis in presence of FCCP; assay type: functional; method in brief: as §2
[7] = Uncoupling respiration effect in mouse TA3/Ha cells after 2 mins by polarographic analysis in presence of atractyloside; assay type: functional; method in brief: as §2
TA3/Ha [8] = assay: Induction of mitochondrial swelling in mouse TA3/Ha cell mitochondria at 0.05 to 0.20 mM by UV/vis spectrophotometer analysis; assay type: functional
TA3/Ha [9] = assay: Decrease of mitochondrial transmembrane potential in mouse TA3/Ha cell mitochondria at 0.5 uM after 5 mins by JC-1 staining in presence of ADP; assay type: functional
[10] = Cytotoxicity against mouse TA3/Ha cells after 48 hrs by neutral red assay; assay type: functional, cell-based; method in brief: as §1
[11] = Cell cycle arrest in mouse TA3/Ha cells assessed as accumulation at G0/G1 phase at 0.1 to 5 uM after 24 hrs; assay type: functional, cell-based
TA3/Ha [12] = assay: Induction of mitochondrial swelling in mouse TA3/Ha cell mitochondria at 0.15 mM by UV/vis spectrophotometer analysis in presence of cyclosporine-A; assay type: functional
Method in brief: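 Same swelling set-up with TA3/Ha mitochondria (0.5 mg/mL, KCl/Tris pH 7.4, glutamate/malate) at 0.15 mM cation, with increasing cyclosporine concentrations.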

[13] = Uncoupling respiration effect in mouse TA3/Ha cells after 2 mins by polarographic analysis in presence of FCCP; assay type: functional; method in brief: as §2
TA3/Ha [14] = assay: Cytotoxicity against mouse TA3/Ha cells up to 24 hrs by lactate dehydrogenase assay; assay type: functional, cell-based
Method in brief: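 LDH release measured with a kit on 2 × 10^5 cells/mL incubated at 37 °C, 5% CO2, 90% humidity. Supernatant taken after centrifugation at 600g for 3 min, then 30 min with reaction mix at room temperature; absorbance read at 450 nm.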

[15] = Ratio of IC50 for mouse MM3MG cells to IC50 for mouse TA3/Ha cells
Method in brief: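 Ratio of 48 h neutral red IC50 values. MM3MG seeded at 4 × 10^4 cells/mL, TA3 at 1 × 10^5 cells/mL. Each IC50 from a variable-slope sigmoidal fit of at least three independent experiments.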

TA3/Ha [16] = assay: Induction of mitochondrial swelling in mouse TA3/Ha cell mitochondria at 0.15 mM by UV/vis spectrophotometer analysis in presence of N-ethylmaleimide; assay type: functional
Method in brief: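 Same swelling set-up with TA3/Ha mitochondria at 0.15 mM cation, in the presence of NEM, DTT or NAC. Mean ± SEM of at least three experiments, ANOVA with Bonferroni test.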

TA3/Ha (Mus musculus) [17] = assay: Induction of mitochondrial swelling in mouse TA3/Ha cell mitochondria at 0.15 mM by UV/vis spectrophotometer analysis in presence of N-ethylmaleimide
[18] = Cytotoxicity against mouse MM3MG cells after 48 hrs by neutral red assay; assay type: cell-based; method in brief: as §1
TA3/Ha [19] = assay: Decrease of mitochondrial transmembrane potential in mouse TA3/Ha cell mitochondria at 0.5 uM after 5 mins by safranin staining; assay type: functional
Method in brief: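 Safranin (20 μM) absorbance change at 511–533 nm in isolated mitochondria (1.0 mg/mL) in sucrose/KCl/Hepes pH 7.4 buffer with EGTA and phosphate. Baseline 5 min, then 2 mM glutamate + 2 mM malate for 5 min, then cation added. Mean ± SD of at least three experiments.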

TA3/Ha [20] = assay: Induction of NAD(P)H oxidation in mouse TA3/Ha cells assessed as reduction of NAD(P)H/NAD(P)+ ratio by spectrofluorometer analysis; assay type: functional, cell-based
Method in brief: (§3)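 NAD(P)H autofluorescence (ex 340, em 420 nm) at 25 °C with stirring. Medium: PBS pH 7.4, 2.5 mM glutamine, TA3 cells at 2.5 mg protein/mL. Rotenone (12 μM), FCCP (6 μM) or test cation added during the time course.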

TA3/Ha [21] = assay: Reduction of ATP level in mouse TA3/Ha cells at 1 to 20 uM after 2 hrs by CellTiter-Glo luminescent assay; assay type: functional, cell-based
Method in brief: (§4)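 CellTiter-Glo luminescence on 2 × 10^5 cells/mL incubated with cation for 2 h. Aliquot held 10 min at room temperature in the dark before reading; at least three experiments.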

[22] = Toxicity in mouse TA3/Ha cells assessed as cell membrane integrity after 24 hrs using propidium iodide by flow cytometry; assay type: cell-based; details: 2 to 4 h, in the assay text read “after 2 to 4 hrs” for “after 24 hrs”
Method in brief: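 Membrane integrity by PI uptake on flow cytometry. Cells were seeded, grown for 24 h at 37 °C, 5% CO2, then given fresh medium with cation for 2 and 4 h before PI was added. Mean ± SEM of at least three experiments.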

TA3/Ha [23] = assay: Reduction of ATP level in mouse TA3/Ha cells after 2 hrs by CellTiter-Glo luminescent assay; assay type: functional, cell-based; method in brief: as §4
TA3/Ha [24] = assay: Induction of NAD(P)H oxidation in mouse TA3/Ha cells assessed as reduction of NAD(P)H/NAD(P)+ ratio at 2.5 mg of protein/mL by spectrofluorometer analysis; assay type: functional, cell-based; method in brief: as §3

O=C(OCCCCCCCCCC[P+](c1ccccc1)(c1ccccc1)c1ccccc1)c1cc(O)c(O)c(O)c1.[Br-]
Activity (TA3/Ha [1]): Active | pIC50 (CCRF-CEM): 5.78 | Activity (TA3/Ha (Mus musculus) [2]): Active | Activity (TA3/Ha [3]): Active | K0.5 [4]: 5.24 ×10⁻⁵ M | Activity (TA3/Ha [5]): Active | K0.5 [6]: 1.8 ×10⁻⁵ M | K0.5 [7]: 4.29 ×10⁻⁵ M | Activity (TA3/Ha [8]): Active | Activity (TA3/Ha [9]): Active | pIC50 [10]: 6.40 | Activity [11]: Active | Activity (TA3/Ha [12]): Active | K0.5 [13]: 1.21 µM | Activity (TA3/Ha [14]): Active | Ratio IC50 [15]: 17 | Activity (TA3/Ha [16]): inactive | Activity (TA3/Ha (Mus musculus) [17]): inactive | pIC50 [18]: 5.15 | Activity (TA3/Ha [19]): Active | Activity (TA3/Ha [20]): Dose-dependent effect | Activity (TA3/Ha [21]): Active | Activity [22]: Non-toxic | Activity (TA3/Ha [23]): Dose-dependent effect | Activity (TA3/Ha [24]): Active
